Test results as given in ChEMBL document CHEMBL4270616, “Asymmetrical meta-methoxylated diarylpentanoids: Rational design, synthesis and anti-cancer evaluation in-vitro” (Eur J Med Chem, 2018).
The source made the active and inactive calls.

What was measured:
[1] = Cytotoxicity against human EJ28 cells after 72 hrs by MTT assay; assay type: functional, cell-based; details: EJ-28, 72 h
Procedure, shortened: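 Tumour lines kept in DMEM with 10% FBS and 1% penicillin/streptomycin at 37°C, 5% CO2. Seeded at 1500-5000 cells/well by doubling time and size, 24 h, then compound in DMSO-containing medium (final DMSO 0.1%) for 72 h. MTT (5 mg/mL) 4 h at 37°C, DMSO solubilisation, absorbance at 570 nm.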

NHDF = assay: Cytotoxicity against NHDF after 72 hrs by MTT assay; assay type: cell-based; details: Homo sapiens
Procedure, shortened: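 NHDF grown in DMEM with 5% FBS at 37°C, 5% CO2. Seeded at 1500-5000 cells/well, 24 h, then compound added in DMSO-containing medium (final DMSO 0.1%) for 72 h. MTT (5 mg/mL in medium) added for 4 h at 37°C, formazan dissolved in DMSO, absorbance read at 570 nm.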

[2] = Cytotoxicity against human EJ28 cells assessed as inhibition of cell proliferation at 20 uM after 72 hrs by MTT assay relative to control; assay type: functional; details: EJ-28, 72 h
Procedure, shortened: (§1)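 Single-concentration screen at 20 μM with 72 h exposure in DMEM with 10% FBS, final DMSO 0.1%. Read-out was MTT (5 mg/mL, 4 h, 37°C), DMSO solubilisation and absorbance at 570 nm, expressed as percent inhibition. Lines reaching a threshold percentage went on to IC50 determination.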

HT-1080 = assay: Cytotoxicity against human HT1080 cells assessed as inhibition of cell proliferation at 20 uM after 72 hrs by MTT assay relative to control; assay type: functional; details: HT-1080, 72 h; procedure, shortened: as §1
SW-620 [3] = assay: Inhibition of colony formation in human SW620 cells at 1.25 to 5 uM after 10 days by crystal violet staining based assay; assay type: functional, cell-based
Procedure, shortened: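 SW620 cells seeded at 1000 cells/well in DMEM and incubated overnight at 37°C, 5% CO2. Compound-containing medium was given for ten days and renewed every three days. Cells were then washed with PBS, fixed 15 min in 4% paraformaldehyde, stained 10 min with 0.5% (w/v) crystal violet, washed, air-dried and photographed. Colony formation was quantified from the images.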

SW-620 [4] = assay: Anticlonogenic activity against human SW620 cells assessed as colony formation at 0.625 uM after 10 days by crystal violet staining based imaging analysis (reference value: 100%); assay type: functional
Procedure, shortened: (§2)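 SW620 cells seeded at 1000 cells/well in DMEM, left overnight at 37°C, 5% CO2, then exposed to compound for ten days with drug-containing medium renewed every three days. Cells were PBS-washed, fixed in 4% paraformaldehyde for 15 min, stained with 0.5% (w/v) crystal violet for 10 min, air-dried, photographed, and colonies quantified by image analysis.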

SW-620 [5] = assay: Anticlonogenic activity against human SW620 cells assessed as colony formation at 1.25 uM after 10 days by crystal violet staining based imaging analysis (reference value: 100%); assay type: functional; procedure, shortened: as §2
SW-620 [6] = assay: Cell cycle arrest in human SW620 cells assessed as accumulation at G2/M phase at 1.25 uM after 24 hrs by propidium iodide staining based flow cytometry (reference value: 19%); assay type: functional
SW-620 [7] = assay: Cell cycle arrest in human SW620 cells assessed as accumulation at G2/M phase at 2.5 uM after 24 hrs by propidium iodide staining based flow cytometry (reference value: 19%); assay type: functional
SW-620 [8] = assay: Induction of apoptosis in human SW620 cells assessed as live cells at 1.25 uM after 24 hrs by Annexin V-FITC/propidium iodide staining based flow cytometry (reference value: 97.03%); assay type: functional
SW-620 [9] = assay: Induction of apoptosis in human SW620 cells assessed as late apoptotic cells at 2.5 uM after 24 hrs by Annexin V-FITC/propidium iodide staining based flow cytometry (reference value: 0.43%); assay type: functional
SW-620 [10] = assay: Induction of apoptosis in human SW620 cells assessed as live cells at 5 uM after 24 hrs by Annexin V-FITC/propidium iodide staining based flow cytometry (reference value: 97.03%); assay type: functional
SW-620 [11] = assay: Induction of apoptosis in human SW620 cells assessed as early apoptotic cells at 5 uM after 24 hrs by Annexin V-FITC/propidium iodide staining based flow cytometry (reference value: 2.35%); assay type: functional
SW-620 [12] = assay: Induction of apoptosis in human SW620 cells assessed as late apoptotic cells at 5 uM after 24 hrs by Annexin V-FITC/propidium iodide staining based flow cytometry (reference value: 0.43%); assay type: functional
SW-620 [13] = assay: Induction of apoptosis in human SW620 cells assessed as necrotic cells at 5 uM after 24 hrs by Annexin V-FITC/propidium iodide staining based flow cytometry (reference value: 0.15%); assay type: functional
SW-620 [14] = assay: Induction of apoptosis in human SW620 cells assessed as live cells at 1.25 uM after 48 hrs by Annexin V-FITC/propidium iodide staining based flow cytometry (reference value: 96.26%); assay type: functional
SW-620 [15] = assay: Induction of apoptosis in human SW620 cells assessed as early apoptotic cells at 1.25 uM after 48 hrs by Annexin V-FITC/propidium iodide staining based flow cytometry (reference value: 2.75%); assay type: functional
SW-620 [16] = assay: Induction of apoptosis in human SW620 cells assessed as live cells at 10 uM after 48 hrs by Annexin V-FITC/propidium iodide staining based flow cytometry (reference value: 96.26%); assay type: functional
SW-620 [17] = assay: Induction of apoptosis in human SW620 cells assessed as early apoptotic cells at 10 uM after 48 hrs by Annexin V-FITC/propidium iodide staining based flow cytometry (reference value: 2.75%); assay type: functional
SW-620 [18] = assay: Induction of apoptosis in human SW620 cells assessed as late apoptotic cells at 1.25 uM after 72 hrs by Annexin V-FITC/propidium iodide staining based flow cytometry (reference value: 0.29%); assay type: functional
SW-620 [19] = assay: Induction of apoptosis in human SW620 cells assessed as necrotic cells at 1.25 uM after 72 hrs by Annexin V-FITC/propidium iodide staining based flow cytometry (reference value: 0.27%); assay type: functional
SW-620 [20] = assay: Induction of apoptosis in human SW620 cells assessed as live cells at 2.5 uM after 72 hrs by Annexin V-FITC/propidium iodide staining based flow cytometry (reference value: 97.34%); assay type: functional
SW-620 [21] = assay: Induction of apoptosis in human SW620 cells assessed as necrotic cells at 2.5 uM after 72 hrs by Annexin V-FITC/propidium iodide staining based flow cytometry (reference value: 0.27%); assay type: functional
SW-620 [22] = assay: Induction of apoptosis in human SW620 cells assessed as necrotic cells at 5 uM after 72 hrs by Annexin V-FITC/propidium iodide staining based flow cytometry (reference value: 0.27%); assay type: functional
SW-620 [23] = assay: Induction of apoptosis in human SW620 cells assessed as live cells at 10 uM after 72 hrs by Annexin V-FITC/propidium iodide staining based flow cytometry (reference value: 97.34%); assay type: functional
SW-620 [24] = assay: Induction of ROS generation in human SW620 cells after 12 hrs by DCFDA staining based flow cytometry; assay type: functional, cell-based
Procedure, shortened: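 SW620 cells (2×10^5/well) adhered overnight and were loaded with 10 μM DCFDA in medium for 1 h, then washed twice with PBS. Compound exposure followed at several concentrations for 12 h, with untreated and hydrogen peroxide-treated controls. Harvested cells were resuspended in PBS and DCF fluorescence read by flow cytometry at ex 488/em 525 nm.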

| SMILES | IC50 [1] [µM] | IC50 (NHDF) [µM] | inhibition at 20 µM [2] [%] | inhibition at 20 µM (HT-1080) [%] | inhibition (SW-620 [3]) | Activity (SW-620 [4]) [%] | Activity (SW-620 [5]) [%] | Activity (SW-620 [6]) [%] | Activity (SW-620 [7]) [%] | Activity (SW-620 [8]) [%] | Activity (SW-620 [9]) [%] | Activity (SW-620 [10]) [%] | Activity (SW-620 [11]) [%] | Activity (SW-620 [12]) [%] | Activity (SW-620 [13]) [%] | Activity (SW-620 [14]) [%] | Activity (SW-620 [15]) [%] | Activity (SW-620 [16]) [%] | Activity (SW-620 [17]) [%] | Activity (SW-620 [18]) [%] | other results |
| --- | --- | --- | --- | --- | --- | --- | --- | --- | --- | --- | --- | --- | --- | --- | --- | --- | --- | --- | --- | --- | --- |
| COc1ccc(/C=C2\CCC/C(=C\c3cc(OC)c(OC)c(OC)c3)C2=O)cc1OC | 1.7 | 5.8 | > 50 | > 50 | Active | 84.6 | 0.5 | 20 | 50 | 89.83 | 1 | 55.03 | 40.26 | 0.35 | 0.36 | 82.82 | 6.01 | 13.21 | 0.37 | 1.3 | Activity (SW-620 [19]): 0.35%; Activity (SW-620 [20]): 66.34%; Activity (SW-620 [21]): 1.36%; Activity (SW-620 [22]): 0.33%; Activity (SW-620 [23]): 2.37%; Activity (SW-620 [24]): Dose-dependent effect |
| COc1ccc(/C=C2\CCC/C(=C\c3cccc(O)c3)C2=O)cc1OC | 1.8 | 6.8 | > 50 | > 50 | Active | 93.4 | 0.8 | 24 | 49 | 96.2 | 0.64 | 73.65 | 23.28 | 2.26 | 0.35 | 94.54 | 4.11 | 17 | 9.84 | 1.82 | Activity (SW-620 [19]): 0.63%; Activity (SW-620 [20]): 63.72%; Activity (SW-620 [21]): 0.78%; Activity (SW-620 [22]): 1.23%; Activity (SW-620 [23]): 2.19%; Activity (SW-620 [24]): Dose-dependent effect |
